Compound activity: PubChem BioAssay, several laboratories
Tb MetRS inh: blocks T. brucei methionyl-tRNA synthetase activity; purified T. brucei MetRS, ATP depletion, Kinase-Glo luminescence; inhibition, % at 11.9 µM; 0.4% of 360,000 active;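 active = inhibition above a per-plate cutoff of the control wells' mean inhibition plus 3 SD, cut at about 5.5% in these data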;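 also: 0% = DMSO wells median and 100% = median of wells with control inhibitor compound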
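technique = Kinase-Glo luminescence, ATP depletion format | system = purified MetRS (methionyl-tRNA synthetase) enzyme from Trypanosoma brucei | timing = 15 min preincubation, 2 h reaction, all 25 °C | evaluation = percent inhibition versus plate control medians | dosing = single dose, 11.9 µM final nominal, 0.9% final DMSO | also added = substrates ATP, L-methionine and bulk Escherichia coli tRNA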
Rpn11 block: inhibitors of human proteasome Rpn11; inhibition, % at 20 µM; 0.59% of 360,000 active; AID 588493; human 26S proteasome, Ub4-pepOG fluorescence polarization; 20S core pre-blocked with epoxomicin; O00487;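 active = inhibition at 20 µM, scaled to each plate's controls, above about 33%, limit read from the data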
Target sequence (O00487 whole entry, looked up): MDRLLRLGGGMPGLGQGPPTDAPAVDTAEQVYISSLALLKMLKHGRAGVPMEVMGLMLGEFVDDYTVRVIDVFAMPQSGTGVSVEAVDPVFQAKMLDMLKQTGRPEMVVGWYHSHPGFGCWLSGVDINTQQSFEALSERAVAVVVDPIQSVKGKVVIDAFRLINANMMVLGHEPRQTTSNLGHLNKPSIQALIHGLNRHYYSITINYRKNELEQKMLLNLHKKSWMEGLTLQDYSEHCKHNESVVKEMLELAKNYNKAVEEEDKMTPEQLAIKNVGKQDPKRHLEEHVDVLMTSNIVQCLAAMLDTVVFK
PREPL inhibitor: human PREPL enzyme inhibition; recombinant PREPL, fluorescence polarization activity-based probe; inhibition, % at 5.96 µM; 0.68% of 320,000 active; in the data active = inhibition above about 43%;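 also: 0% = enzyme with DMSO and 100% = wells lacking enzyme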
HNF4A DNA FP: change in binding of human HNF4 alpha to DNA; 0.3% of 360,000 active; AID 1224865; HNF4a-FITC DNA binding, fluorescence polarization, 1 h; activity change, % at 10 µM; P41235; in the data active = activity change above about 30%, passing the limit was not always enough
Neddylation inh: blocks human cullin neddylation; P61081+Q13564; TR-FRET cullin neddylation, biochemical; inhibition, % at 25 µM; 0.58% of 360,000 active; AID 651699; in the data active = inhibition above about 36%
CSN inh: blocks human CSN-mediated cullin deneddylation | Purified CSN, SCF-Nedd8-OG deneddylation, fluorescence polarization | inhibition, % at 12.5 µM | 0.38% of 360,000 active;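 active = pattern-corrected inhibition above about 35%, with an unprinted fluorescence ratio check between 0.5 and 1.5, limit read from the data, passing the limit was not always enough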;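 also: 0% = enzyme with substrate and 100% = substrate without enzyme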
Target sequence (Q92905 whole entry, looked up, one chain of several): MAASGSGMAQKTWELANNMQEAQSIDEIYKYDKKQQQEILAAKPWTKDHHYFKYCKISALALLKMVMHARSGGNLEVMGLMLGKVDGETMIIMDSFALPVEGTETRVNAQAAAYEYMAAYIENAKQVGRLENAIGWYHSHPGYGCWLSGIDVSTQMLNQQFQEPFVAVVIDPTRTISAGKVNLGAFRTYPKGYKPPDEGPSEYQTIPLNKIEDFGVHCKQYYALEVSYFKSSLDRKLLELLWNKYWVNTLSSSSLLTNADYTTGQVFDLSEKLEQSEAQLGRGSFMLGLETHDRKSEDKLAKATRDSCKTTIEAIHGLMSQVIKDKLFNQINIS
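Test system: Human Csn5 produced in HEK293T cells | Compound: 12.5 µM single point | Times: 90 min, room temperature | Signal: Fluorescence polarization readout | Read-out basis: % inhibition of substrate cleavage by Csn5 | Controls: no-enzyme wells high, enzyme-with-substrate wells low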
TbMetRS confirm: confirmation of Trypanosoma brucei MetRS inhibitors | shares compounds with Tb MetRS inh | T. brucei MetRS enzyme, luminescence (ATP depletion) | inhibition, % at 11.9 µM | 93% of 1,400 active; in the data active = inhibition above about 7%
Jurkat cytotox: counter-screen for T. brucei MetRS inhibitors: Jurkat cell cytotoxicity | shares compounds with Tb MetRS inh | inhibition, % at 8.3 µM | Jurkat cells viability, ATP luminescence | AID 624413 | 12% of 1,400 active; in the data active = inhibition above about 15%;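 also: 0% = vehicle and 100% = reference inhibitor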
Tb MetRS inh FP: orthogonal test for Trypanosoma brucei MetRS inhibitors; shares compounds with Tb MetRS inh; purified T. brucei MetRS, fluorescence polarization; inhibition, % at 11.9 µM; 44% of 1,400 active; AID 651607; in the data active = inhibition above about 17%;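 also: 0% = vehicle wells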
Active calls of the source: *; . = no result shown. The list is not random: actives were taken first. Their share in the collection is about 2.4%.

SMILES	Tb MetRS inh	Rpn11 block	PREPL inhibitor	HNF4A DNA FP	Neddylation inh	CSN inh	TbMetRS confirm	Jurkat cytotox	Tb MetRS inh FP
C=CCNC(=S)NNC(=O)CSc1nc2ccccc2s1	7.6*	-61	-4	0	-1	2	14*	4	1
N#Cc1ccccc1CSc1nc2ncc(Br)cc2[nH]1	8.3*	4	8	0	-190	-1	37*	-5	17*
Cc1ccc2[nH]cc(S(=O)(=O)c3ccc(C)c(C)c3)c(=O)c2c1	6.8*	-2	-13	1	-286	2	38*	4	9
CCNC(=S)NNC(=O)c1ccc(=O)n(Cc2ccccc2)c1	22*	1	7	-3	-6	4	37*	1	22*
CCc1nc2c(OCc3ccccc3C(=O)OC)cccn2c1N(C)C(=O)c1cccc(OC)c1	0	-2	.	-2	0	-4	.	.	.
O=C(Cn1c(=O)cnc2ccccc21)NNC(=O)c1ccccc1Cl	0	2	11	-3	11	0	.	.	.
Cc1cc(C)nc(NS(=O)(=O)c2ccc(NC(=O)Nc3ccccc3F)cc2)n1	7.3*	-11	-4	4	1	2	16*	-8	2
Cc1ccc(S(=O)(=O)NN2C(=O)/C(=C/c3cccn3C)SC2=S)cc1	.	.	2	.	.	.	.	.	.
CCOC(=O)C1=C(CC)Nc2ccccc2N=C1NC(=O)Nc1ccc(Cl)c(Cl)c1	37*	6	-18	0	0	3	97*	17*	117*
CN(CC(=O)Nc1ccc(Cl)cc1)C(=O)CCc1c[nH]c2ccccc12	34*	-1	-2	1	-5	2	55*	0	23*
O=C(c1cnccn1)N1CCc2c([nH]c3ccccc23)C1c1cccc(Cl)c1 (stereo unspecified)	7.0*	18	-8	4	5	6	10*	8	2
CN(C)C(CNC(=O)c1cccc(S(=O)(=O)NCc2ccccc2)c1)c1ccccc1 (stereo unspecified)	0	1	.	-2	14	-3	.	.	.
O=C(COC(=O)Cn1cnc2ccccc21)Nc1cccc(S(=O)(=O)N2CCOCC2)c1	35*	7	-4	-2	2	-12	57*	2	31*
O=C(NCCCN1CCOCC1)C1CCN(S(=O)(=O)c2cccc(C(F)(F)F)c2)CC1	0	1	12	0	-30	-1	.	.	.
Cc1ccccc1N1CC(=O)N(c2ccccc2C)CC1=O	0	-4	10	-1	5	-7	.	.	.
Cc1cc(C)n(CC(C)(O)c2ccccc2)n1 (stereo unspecified)	0	3	2	-1	-38	0	.	.	.
CCN(CC(=O)Nc1ccc(OC)cc1)C(=O)c1ccc2c(c1)NC(=O)C(C)S2 (stereo unspecified)	18*	-1	19	1	4	-2	48*	-1	24*
CCCCNC(=O)c1nc(C2CCN(S(=O)(=O)c3cccc(C(F)(F)F)c3)CC2)oc1-c1ccccc1	0	9	.	5	14	1	.	.	.
CC(C)CSc1nc(N)nc2c1ncn2C1OC(CO)C(O)C1O (stereo unspecified)	0	-8	.	2	0	-6	.	.	.
CCOc1ccc(CCNC(=O)COC(=O)c2ccc(S(=O)(=O)N3CCCC3)cc2)cc1OCC	0	0	16	3	4	-2	.	.	.
NC(=S)N/N=C/c1ccc2ccccc2c1	0	-1	-12	2	-7	-8	.	.	.
c1ccc(-n2cnc3ccccc32)nc1	-2	-1	-12	-1	0	-3	.	.	.
CCC1CCCN1Cn1cnc2c([nH]c3ccc(Cl)cc32)c1=O (stereo unspecified)	5.8*	-6	-1	2	20	-3	18*	4	-2
Cc1nnc(NCCc2ccccc2)c2ccccc12	0	-6	22	4	5	1	.	.	.
Cc1ccc(NC(=O)CCNS(=O)(=O)c2cc(Br)cnc2N)cc1Cl	44*	0	-11	0	-52	-1	58*	7	22*
SMILES	Tb MetRS inh	Rpn11 block	PREPL inhibitor	HNF4A DNA FP	Neddylation inh	CSN inh	TbMetRS confirm	Jurkat cytotox	Tb MetRS inh FP
Cc1ccc(C)c(S(=O)(=O)N2CCN(C(=O)C3CCN(C(=O)c4ccc(F)cc4)CC3)CC2)c1	-1	-3	13	1	8	-4	.	.	.
Cc1ccc2nc(SCC(=O)NCc3ccc(F)cc3)[nH]c2c1	18*	-4	3	4	-3	0	22*	-1	6
O=C(CNC(=O)c1ccccc1)NCC(=O)OCc1ccccc1Cl	0	-1	-3	1	8	-2	.	.	.
O=C(Cc1ccccc1)Nc1nonc1NC(=O)c1ccccc1	9.1*	-8	-8	-1	5	2	16*	4	10
COc1ccc(OC)c(C2C(C#N)=C(N)Oc3cc(C)[nH]c(=O)c32)c1 (stereo unspecified)	13*	-12	-6	-1	-7	7	4	-4	0
COc1cc(NC(=O)CCN2CC(C)OC(C)C2)cc(OC)c1 (stereo unspecified)	5.8*	10	4	-2	-5	4	0	2	3
O=C1[C@H](c2ccccc2)[C@@H](c2ccccc2)N1c1ccncc1	0	3	.	0	7	4	.	.	.
CCCCC[C@@H](/C=C/C1C(=O)C=C[C@H]1C/C=C\CCCC(=O)OC)OC(C)=O (stereo partly specified)	0	3	.	1	3	21	.	.	.
Cc1cc(C)c(O)c(-c2cc(C(=O)NCCc3ccc(S(N)(=O)=O)cc3)[nH]n2)c1	5.7*	-4	20	-1	0	-2	15*	4	17*
Cc1cccc(N(C(=O)c2snc(C(N)=O)c2N)C(C(=O)NCC2CCCO2)c2ccc(N(C)C)cc2)c1C (stereo unspecified)	0	7	0	5	12	0	.	.	.
CC1CCCC(C)N1CCCNC(=O)Cn1ncc2c3ccccc3n(C)c2c1=O (stereo unspecified)	-1	-8	2	-1	22	2	.	.	.
Cc1ccc2[nH]c3c(NCCCN4CCCC4=O)ncnc3c2c1	21*	-22	-2	1	.	1	36*	2	25*
Nc1sccc1C(=O)N1CCN(c2ccccc2)CC1	0	.	.	13	-3	3	.	.	.
Cc1cc(C)c(-c2c(O)c3c(n(C)c2=O)CC(C)(C)CC3=O)c(C)c1	-1	-5	-3	1	12	-1	.	.	.
O=C(Cn1cnc2ccccc21)Nc1ccc(F)c(F)c1	17*	9	-14	2	12	5	30*	2	12
O=C(CC(=O)Nc1cccc(Cl)c1)N/N=C\c1ccccc1	36*	5	-23	-2	4	0	82*	-4	51*
